The results in this text go back to ChEMBL document CHEMBL4196014, “Highly convergent synthesis and antiviral activity of (E)-but-2-enyl nucleoside phosphonoamidates” (Eur J Med Chem, 2018).

Broadly, the EC50 is the concentration at which the effect is half-maximal. What is called CC50 is the concentration at which the toxic effect on the cells reaches its halfway point.

Series [1] deals with Human betaherpesvirus 5. The series can be described thus: Antiviral activity against Human cytomegalovirus AD169 infected in HEL cells assessed as reduction in viral cytopathic effect. The format is functional, organism-based. Particulars: Human betaherpesvirus 5, AD169, HEL. The procedure, abridged:
(§1)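 Confluent cell monolayers were infected with 100 CCID50 of virus (1 CCID50 is the dose infecting 50% of cultures) with test compound at varying concentrations (100, 20, … μM). CPE was scored once it was complete in untreated infected controls.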

For series [2], the system named is Human betaherpesvirus 5. In words: Antiviral activity against Human cytomegalovirus Davis infected in HEL cells assessed as reduction in viral cytopathic effect. It counts as functional, organism-based. Particulars: Human betaherpesvirus 5, Davis. A digest of the protocol: as §1
(Cytopathic effects are the visible damage that an infection or toxin causes in cultured cells.)

In series [3] the test system is Human alphaherpesvirus 3. The series can be described thus: Antiviral activity against Varicella zoster virus Oka infected in HEL cells assessed as reduction in viral plaque formation. The format is functional, organism-based. Particulars: Human alphaherpesvirus 3, strain Oka vaccine. A digest of the protocol: (§2)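 Confluent cultures were inoculated with 20 PFU of virus with compound at varying concentrations (100, 20, … μM). Plaques were counted once plaque formation was complete in untreated infected controls.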

The test system of series [4] is Human alphaherpesvirus 3. The series can be described thus: Antiviral activity against thymidine kinase deficient Varicella zoster virus 07/1 infected in HEL cells assessed as reduction in viral plaque formation. Particulars: Human alphaherpesvirus 3, 07/1, HEL. It counts as functional, organism-based. The procedure, abridged: as §2
Series [5] in a line: Cytotoxicity against HEL cells assessed as alteration of cell morphology by microscopic method. It counts as cell-based. Particulars: human. A digest of the protocol:
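MCC is the lowest compound concentration giving a microscopically visible alteration of cell morphology.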

For a further series, the system named is HEL. The series can be described thus: Cytostatic activity against HEL cells after 3 days by Coulter counting method. The format is cell-based. Particulars: human, 72 h. The procedure, abridged:
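HEL cells were seeded at 5 × 10^3 cells/well and grown for 24 h, then given medium with graded compound concentrations. After 3 days at 37 °C, cells were counted with a Coulter counter.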

Series [6] is described as follows: Selectivity index, ratio of CC50 for HEL cells to EC50 for Varicella zoster virus Oka infected in HEL cells. It counts as toxicity, cell-based. Particulars: human, read-out: Ratio CC50/EC50. The procedure, abridged: (§3)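 SI is CC50 divided by EC50. CC50 comes from the 3-day HEL Coulter-counter growth assay. EC50 comes from the VZV plaque-reduction assay (20 PFU inoculum).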

Series [7] is described as follows: Selectivity index, ratio of CC50 for HEL cells to EC50 for thymidine kinase deficient Varicella zoster virus 07/1 infected in HEL cells. The format is toxicity, cell-based. Particulars: human, read-out: Ratio CC50/EC50. A digest of the protocol:
as §3

The test system of series [8] is Human alphaherpesvirus 1. In words: Antiviral activity against Human simplex virus 1 KOS infected in HEL cells assessed as reduction in viral cytopathic effect. The format is functional, organism-based. Particulars: Human alphaherpesvirus 1, KOS. The procedure, abridged:
as §1

In series [9] the test system is Human alphaherpesvirus 1. The series can be described thus: Antiviral activity against thymidine kinase deficient acyclovir-resistant Human simplex virus 1 KOS infected in HEL cells assessed as reduction in viral cytopathic effect. It counts as functional, organism-based. Particulars: Human alphaherpesvirus 1, KOS. A digest of the protocol: as §1
The subject of a further series is Human alphaherpesvirus 2. In words: Antiviral activity against Human simplex virus 2 G infected in HEL cells assessed as reduction in viral cytopathic effect. The format is functional, organism-based. Particulars: Human alphaherpesvirus 2, strain G. A digest of the protocol: as §1
The subject of a further series is Vaccinia virus. The series can be described thus: Antiviral activity against Vaccinia virus infected in HEL cells assessed as reduction in viral cytopathic effect. The format is functional, organism-based. Particulars: Orthopoxvirus vaccinia. The procedure, abridged:
as §1

Another series has as its system Human coronavirus 229E. In words: Antiviral activity against Human coronavirus 229E infected in HEL cells assessed as reduction in viral cytopathic effect. It counts as functional, organism-based. A digest of the protocol:
as §1

The subject of another series is Human respirovirus 3. In words: Antiviral activity against Human parainfluenza virus 3 infected in African green monkey Vero cells assessed as reduction in viral cytopathic effect. It counts as functional, organism-based. A digest of the protocol: as §1
For series [10], the system named is Mammalian orthoreovirus 1. The series can be described thus: Antiviral activity against Reovirus-1 infected in African green monkey Vero cells assessed as reduction in viral cytopathic effect. It counts as functional, organism-based. A digest of the protocol: as §1
A further series concerns Sindbis virus. In words: Antiviral activity against Sindbis virus infected in African green monkey Vero cells assessed as reduction in viral cytopathic effect. It counts as functional, organism-based. The procedure, abridged:
as §1

In series [11] the test system is Coxsackievirus B4. The series can be described thus: Antiviral activity against Coxsackievirus B4 infected in African green monkey Vero cells assessed as reduction in viral cytopathic effect. It counts as functional, organism-based. A digest of the protocol: as §1
In series [12] the test system is Vesicular stomatitis virus. The series can be described thus: Antiviral activity against Vesicular stomatitis virus infected in human HeLa cells assessed as reduction in viral cytopathic effect. The format is functional, organism-based. A digest of the protocol: as §1
For series [13], the system named is Coxsackievirus B4. In words: Antiviral activity against Human coxsackievirus B4 infected in human HeLa cells assessed as reduction in viral cytopathic effect. It counts as functional, organism-based. The procedure, abridged:
as §1

Series [14] relates to Respiratory syncytial virus. The series can be described thus: Antiviral activity against Respiratory syncytial virus infected in human HeLa cells assessed as reduction in viral cytopathic effect. The format is functional, organism-based. A digest of the protocol: as §1
Another series concerns Influenza A virus. The series can be described thus: Antiviral activity against Influenza A virus (H1N1) infected in MDCK cells assessed as reduction in viral cytopathic effect. It counts as functional, organism-based. The procedure, abridged:
(§4)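 Nearly confluent MDCK cultures were infected with 100 CCID50 of virus with compound at varying concentrations (100, 20, … μM). CPE was scored when complete in untreated infected controls.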

Another series has as its system Influenza A virus H3N2. The series can be described thus: Antiviral activity against Influenza A virus H3N2 infected in MDCK cells assessed as reduction in viral cytopathic effect. The format is functional, organism-based. The procedure, abridged:
as §4

The test system of a further series is Influenza B virus. In words: Antiviral activity against Influenza B virus infected in MDCK cells assessed as reduction in viral cytopathic effect. It counts as functional, organism-based. A digest of the protocol:
as §4

The test system of series [15] is Human immunodeficiency virus 1. The series can be described thus: Antiviral activity against Human immunodeficiency virus 1 LAV1 infected in primary human PBM cells after 6 days by reverse transcriptase activity-based assay. The format is functional, organism-based.

The source made the active and inactive calls. The rule behind the calls is not given here.

`COC(=O)[C@H](C)NP(=O)(C/C=C/Cn1cc(C)c(=O)[nH]c1=O)Oc1ccccc1` (stereo not given in full): the EC50 was not below 72 µM with Human betaherpesvirus 5 [1]; not below 70 µM in the series on Human betaherpesvirus 5 [2]; 8.13 µM in the series on Human alphaherpesvirus 3 [3]; 1.82 µM in the series with Human alphaherpesvirus 3 [4]; 59 µM in the series with Human alphaherpesvirus 1 [8]; 23.5 µM in the series with Human alphaherpesvirus 1 [9]. In addition, the results for the EC50 in the series on Human alphaherpesvirus 2, in the series on Vaccinia virus and in the series on Human coronavirus 229E were 31 µM, more than 100 µM and more than 100 µM, respectively. For the same compound, the MCC in series [5] was more than 100 µM. In the series on HEL, this compound registered a CC50 of more than 100 µM. For the same compound, the selectivity ratio in series [6] is more than 12; in series [7], more than 55. In addition, the result (in the series with Human respirovirus 3; in series [10]; with Sindbis virus; in the series with Coxsackievirus B4 [11]; in [12]; in the series with Coxsackievirus B4 [13]) was inactive. Also, the result (in series [14]; in the series with Influenza A virus; in the series with Influenza A virus H3N2; in the series with Influenza B virus; in [15]) was inactive.

Regarding `Cc1cn(C/C=C/CP(=O)(N[C@@H](C)C(=O)OC(C)C)Oc2ccccc2)c(=O)[nH]c1=O` (stereo not given in full), the EC50 in the series with Human betaherpesvirus 5 [1] is 25.9 µM; in the series on Human betaherpesvirus 5 [2], 13.5 µM; in the series on Human alphaherpesvirus 3 [3], 4.59 µM; in the series with Human alphaherpesvirus 3 [4], 1.03 µM; with Human alphaherpesvirus 1 [8], more than 100 µM; with Human alphaherpesvirus 1 [9], more than 100 µM. For the same compound, the EC50 in the series with Human alphaherpesvirus 2, with Vaccinia virus and in the series with Human coronavirus 229E was more than 100 µM each time. For the same compound, the MCC in series [5] is more than 100 µM. The CC50 with HEL was more than 100 µM. Also, the values for the selectivity ratio in [6] and in series [7] were more than 22 and more than 97, respectively. The outcome (in the series with Human respirovirus 3; in [10]; in the series with Sindbis virus; in the series with Coxsackievirus B4 [11]; in [12]; in the series on Coxsackievirus B4 [13]) was inactive. For the same compound, the outcome (in series [14]; with Influenza A virus; in the series on Influenza A virus H3N2; with Influenza B virus; in [15]) was inactive.

On to `Cc1cn(C/C=C/C[P@](=O)(N[C@@H](C)C(=O)OCc2ccccc2)Oc2ccccc2)c(=O)[nH]c1=O`, for which the EC50 is 29.9 µM with Human betaherpesvirus 5 [1]; 44.7 µM with Human betaherpesvirus 5 [2]; 0.39 µM with Human alphaherpesvirus 3 [3]; 0.33 µM in the series on Human alphaherpesvirus 3 [4]; 9.6 µM with Human alphaherpesvirus 1 [8]; 3.2 µM with Human alphaherpesvirus 1 [9]. In addition, the EC50 with Human alphaherpesvirus 2 was 5.3 µM; in the series with Vaccinia virus, more than 100 µM; in the series with Human coronavirus 229E, 24.6 µM. Also, the MCC in series [5] is more than 100 µM. In the series with HEL, the CC50 is not below 83 µM. Besides, the selectivity ratio in series [6] is not below 213; in [7], not below 252. Moreover, the result (in the series on Human respirovirus 3; in series [10]; with Sindbis virus; in the series on Coxsackievirus B4 [11]; in series [12]; in the series with Coxsackievirus B4 [13]) was inactive. Moreover, the result (in series [14]; with Influenza A virus; in the series on Influenza A virus H3N2; in the series with Influenza B virus; in [15]) was inactive.

Consider `Cc1cn(C/C=C/C[P@@](=O)(N[C@@H](C)C(=O)OCc2ccccc2)Oc2ccccc2)c(=O)[nH]c1=O`, for which the EC50 in the series with Human betaherpesvirus 5 [1] was determined as 34.2 µM; in the series on Human betaherpesvirus 5 [2], 52.5 µM; in the series on Human alphaherpesvirus 3 [3] it was 0.59 µM; with Human alphaherpesvirus 3 [4], 0.39 µM; with Human alphaherpesvirus 1 [8] it was 11.5 µM; with Human alphaherpesvirus 1 [9], 4.1 µM. The EC50 in the series with Human alphaherpesvirus 2 was 2.9 µM; with Human coronavirus 229E, 60 µM. The MCC in [5] was more than 100 µM. Also, it took 55 µM to reach half-maximal cytotoxicity with HEL (CC50). In addition, the selectivity ratio was 93 in series [6] and 141 in series [7]. Further, the result (in the series on Human respirovirus 3; in series [10]; in the series with Sindbis virus; in the series on Coxsackievirus B4 [11]; in series [12]; with Coxsackievirus B4 [13]) was inactive. For the same compound, the outcome (in series [14]; in the series with Influenza A virus; with Influenza A virus H3N2; in the series with Influenza B virus; in [15]) was inactive.
